# Published values gathered from unrelated publications.
# Protocols differ between the studies behind these lines.
# Medium: plasma
# Route: oral
SMILES,species,dose,notes,Cmax
COc1ccc([C@@H]2CN(C(=O)[C@@H](O)CO)C[C@@]2(C)[C@@H](C)O)cc1OC1CN(c2ccc(C)cn2)C1,human,1.5 mg,"single dose, healthy volunteers",76.5 ng/mL
CC(C)(O)c1ccccc1-c1ccc2[nH]c(/C=C/c3ccc(C(F)(F)F)cc3)nc2c1,male human,2 mg,"single dose, fasted, healthy volunteers",7.66 ng/mL
Cn1cc(-c2ccc(S(=O)(=O)[C@@H]3C[C@@H](C(=O)NC4(C#N)CC4)N(C(=O)C4(C(F)(F)F)CC4)C3)c(C(F)(F)F)c2)cn1,human,100 mg,"single dose, fasted, healthy volunteers",516 ng/mL
CCc1nc2c(C)cc(N3CCN(CC(=O)N4CC(O)C4)CC3)cn2c1N(C)c1nc(-c2ccc(F)cc2)c(C#N)s1,human,150 mg,"single dose, fed, healthy volunteers",1400 ng/mL
CCn1c(=O)c(-c2cc(NC(=O)Nc3ccccc3)c(F)cc2Br)cc2cnc(NC)cc21,human,150 mg,"single dose, patients",502 ng/mL
COCCOc1cnc2ccn([C@H](C)c3nnc4c(F)cc(-c5cnn(C)c5)cn34)c(=O)c2c1,human,300 mg,"multiple doses, once daily, patients",4140 ng/mL
COc1cc(C(=O)NC2CCN(C)CC2)c(F)cc1Nc1ncc(C(F)(F)F)c(Oc2cccc3c2C(=O)N(C)C3)n1,human,25 mg,"multiple doses, once daily, steady state, patients",405 nM
CO[C@H]1CC[C@H](N2C(=O)CNc3ncc(-c4ccc(C(C)(C)O)nc4)nc32)CC1,human,15 mg,patients,97.4 ng/mL
CC(C)n1cc(C#N)c2cc(-n3cc(C(=O)O)cn3)ccc21,human,200 mg,"single dose, fed",5400 ng/mL
